Measurements as given in ChEMBL document CHEMBL1782023, “Spirocyclic lignans from Guaiacum (Zygophyllaceae) induce apoptosis in human breast cancer cell lines” (J Nat Prod, 2011).
Calls of active or inactive are those of the source. No cut-off for these calls is given here.

Tests used:
MDA-MB-231 [1] = assay: Induction of apoptosis in human MDA-MB-231 cells assessed as condensation of nucleus after 24 hrs using Hoechst 33342/propidium iodide staining […]; type: functional, cell-based
MDA-MB-231 [2] = assay: Induction of apoptosis in human MDA-MB-231 cells assessed as condensation of cytoplasm after 24 hrs using Hoechst 33342/propidium iodide staining by FACS analysis; type: functional, cell-based
MDA-MB-231 [3] = assay: Induction of apoptosis in human MDA-MB-231 cells assessed as chromatin condensation after 24 hrs using Hoechst 33342/propidium iodide staining […]; type: functional, cell-based
MDA-MB-231 [4] = assay: Cytotoxicity against human MDA-MB-231 cells after 48 hrs by Alamar blue assay; type: functional, cell-based; settings: MDA-MB-231, 48 h
Procedure, shortened: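 Cells were seeded at 5000 per well and grown for 24 h. Samples were then added from DMSO solution, with 0.1% DMSO as vehicle control. After 48 h incubation, viability was read from Alamar blue colour spectrophotometrically at 540 nm.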

MDA-MB-231 [5] = assay: Induction of apoptosis in human MDA-MB-231 cells assessed as chromatin segregation after 24 hrs using Hoechst 33342/propidium iodide staining […]; type: functional, cell-based
MDA-MB-231 [6] = assay: Cell cycle arrest in human MDA-MB-231 cells assessed as increase of cells in sub-G0 phase after 24 hrs using annexin V/propidium iodide staining by flow cytometry; type: functional, cell-based
Procedure, shortened: (§1)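 Cells cultured in RPMI 1640 with 10% heat-inactivated FCS, 37 °C, 5% CO2. After 24 h of growth, cells were treated with test samples dissolved in DMSO for a further 24 h. Cell cycle distribution was measured by FACS with annexin V/propidium iodide double staining. For DNA content, singlet events were gated and 10 000-20 000 events were acquired. Read-out: percentage of cells in S phase and in sub-G0 phase.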

MDA-MB-231 [7] = assay: Cell cycle arrest in human MDA-MB-231 cells assessed as decrease in cells in S phase after 24 hrs using annexin V/propidium iodide staining by flow cytometry; type: functional, cell-based; procedure, shortened: as §1
MDA-MB-231 [8] = assay: Cell cycle arrest in human MDA-MB-231 cells assessed as decrease in cells in S phase at 30 ug/ml after 24 hrs using annexin V/propidium iodide staining by flow cytometry (reference value: 13%); type: functional; design: scale not given: the % may be the effect or the level left; procedure, shortened: as §1
MDA-MB-231 [9] = assay: Induction of apoptosis in human MDA-MB-231 cells assessed as loss of membrane […] at 1.2 to 30 ug/ml using Hoechst 33342/propidium iodide staining by FACS analysis; type: functional, cell-based; settings: TDE = time-dependent effect
MDA-MB-231 [10] = assay: Induction of apoptosis in human MDA-MB-231 cells assessed as condensation of nucleus at 1.2 to 30 ug/ml using Hoechst 33342/propidium iodide staining […]; type: functional, cell-based; settings: TDE = time-dependent effect
MDA-MB-231 [11] = assay: Induction of apoptosis in human MDA-MB-231 cells assessed as condensation of cytoplasm at 1.2 to 30 ug/ml […]; type: functional, cell-based; settings: TDE = time-dependent effect
MDA-MB-231 [12] = assay: Induction of apoptosis in human MDA-MB-231 cells assessed as chromatin condensation at 1.2 to 30 ug/ml using Hoechst 33342/propidium iodide staining […]; type: functional, cell-based; settings: TDE = time-dependent effect
MDA-MB-231 [13] = assay: Induction of apoptosis in human MDA-MB-231 cells assessed as chromatin segregation at 1.2 to 30 ug/ml using Hoechst 33342/propidium iodide staining […]; type: functional, cell-based; settings: TDE = time-dependent effect
MDA-MB-231 [14] = assay: Induction of apoptosis in human MDA-MB-231 cells assessed as loss of membrane […] after 24 hrs using Hoechst 33342/propidium iodide staining by FACS analysis; type: functional, cell-based

| Compound | IC50 (MDA-MB-231 [4]) [µM] | Activity (MDA-MB-231 [6]) | Activity (MDA-MB-231 [7]) | Activity (MDA-MB-231 [8]) [%] | also measured |
| --- | --- | --- | --- | --- | --- |
| C=C1[C@@H](c2ccc(O)c(OC)c2)O[C@@H](c2ccc(O)c(OC)c2)[C@@]12CCC1=C(C2)[C@@H](c2ccc(O)c(OC)c2)O[C@H]1c1ccc(O)c(OC)c1 [RAMONANIN A] | 18 | Active | Dose-dependent effect | <4 | Activity (MDA-MB-231 [1]): Dose-dependent effect; Activity (MDA-MB-231 [2]): Dose-dependent effect; Activity (MDA-MB-231 [3]): Dose-dependent effect; Activity (MDA-MB-231 [5]): Dose-dependent effect; Activity (MDA-MB-231 [9]): tde; Activity (MDA-MB-231 [10]): tde; Activity (MDA-MB-231 [11]): tde; Activity (MDA-MB-231 [12]): tde; Activity (MDA-MB-231 [13]): tde; Activity (MDA-MB-231 [14]): Dose-dependent effect |
| C=C1[C@H](c2ccc(O)c(OC)c2)O[C@H](c2ccc(O)c(OC)c2)[C@@]12CCC1=C(C2)[C@@H](c2ccc(O)c(OC)c2)O[C@H]1c1ccc(O)c(OC)c1 [RAMONANIN B] | 18 | Active | Dose-dependent effect | <4 | – |
| CC[C@@]1(O)C(=O)OCc2c1cc1n(c2=O)Cc2cc3ccccc3nc2-1 | – | Active | Dose-dependent effect | – | – |
| C=C1[C@@H](c2ccc(O)c(OC)c2)O[C@@H](c2ccc(O)c(OC)c2)[C@@]12CCC1=C(C2)[C@@H](c2ccc(O)c(OC)c2)O[C@@H]1c1ccc(O)c(OC)c1 [RAMONANIN D] | 18 | – | – | – | – |
| C=C1[C@@H](c2ccc(O)c(OC)c2)O[C@@H](c2ccc(O)c(OC)c2)[C@@]12CCC1=C(C2)[C@H](c2ccc(O)c(OC)c2)O[C@@H]1c1ccc(O)c(OC)c1 [RAMONANIN C] | 18 | – | – | – | – |
